According to PubChem BioAssay AID493160 (Sanford-Burnham Center for Chemical Genomics, 2011):
Hit rate of the full screen: of about 340,000 compounds, about 540 (0.16%) were called active. This excerpt belongs to a sample that is enriched for actives. Values without a mark were called inactive.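 How the source made its calls: active means inhibition above about 35% when tested at 20 µM (limit read from the data); inactive means the rest.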

The compounds below were run against Hexokinase HKDC1 (Homo sapiens) (UniProt Q2TB90) (assay: HKDC1 hexokinase inhibitors, primary screen, biochemical, fluorescence, uHTS (AID 493160;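 further: plate controls were DMSO wells with enzyme for no effect and DMSO wells lacking enzyme for full effect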)). Details: recombinant HKDC1, G6PDH/diaphorase resazurin coupled fluorescence; at 20 µM; stronger effect = higher value.
Procedure, shortened: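 Material – in-house recombinant HK5 (HKDC1) enzyme · Quantity – HKDC1 at 5 µg/mL · Buffer or medium – pH 8.0 Tris buffer with 10 mM MgCl2 · Reagent – glucose with 1 mM ATP · Dosing – single 20 µM dose · Times – reaction time 90 min, room temperature, protected from light · Technique – resorufin fluorescence at 613 nm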

Hexokinase HKDC1 (Homo sapiens), sequence (Q2TB90 whole entry, looked up): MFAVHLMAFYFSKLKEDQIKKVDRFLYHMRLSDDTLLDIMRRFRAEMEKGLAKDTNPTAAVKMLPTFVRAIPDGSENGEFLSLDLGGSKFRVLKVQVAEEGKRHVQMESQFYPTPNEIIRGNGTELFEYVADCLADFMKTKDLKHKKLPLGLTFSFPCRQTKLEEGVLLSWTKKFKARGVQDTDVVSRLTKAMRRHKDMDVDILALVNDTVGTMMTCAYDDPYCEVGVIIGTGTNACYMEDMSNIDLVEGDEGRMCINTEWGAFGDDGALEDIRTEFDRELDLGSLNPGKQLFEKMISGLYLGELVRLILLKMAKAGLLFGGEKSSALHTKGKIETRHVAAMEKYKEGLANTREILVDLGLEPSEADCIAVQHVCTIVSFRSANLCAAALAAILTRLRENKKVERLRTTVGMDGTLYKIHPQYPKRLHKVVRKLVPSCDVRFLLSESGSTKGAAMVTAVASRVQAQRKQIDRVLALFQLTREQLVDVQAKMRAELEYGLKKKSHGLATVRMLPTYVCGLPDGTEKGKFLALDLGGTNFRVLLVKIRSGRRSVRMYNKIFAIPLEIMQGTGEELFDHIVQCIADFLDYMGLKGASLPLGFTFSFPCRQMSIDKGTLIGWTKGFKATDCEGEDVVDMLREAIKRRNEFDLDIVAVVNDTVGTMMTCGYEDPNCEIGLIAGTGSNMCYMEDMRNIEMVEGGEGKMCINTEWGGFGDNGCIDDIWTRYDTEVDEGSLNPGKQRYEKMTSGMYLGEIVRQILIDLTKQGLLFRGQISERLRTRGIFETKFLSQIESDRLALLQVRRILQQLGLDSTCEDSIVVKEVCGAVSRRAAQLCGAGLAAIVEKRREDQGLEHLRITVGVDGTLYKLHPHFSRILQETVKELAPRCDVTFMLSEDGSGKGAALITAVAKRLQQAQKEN

| Structure (SMILES) | inhibition |
| --- | --- |
| CCCN(CC(=O)Nc1ccccc1C)C(=O)c1ccc(OCC(=O)N2CCOCC2)c(OCC)c1 | -2.45% |
| CCOC(=O)C(C)n1nc(-c2ccccc2)c2ccccc2c1=O (stereo unspecified) | -7.97% |
| Cc1noc(C)c1S(=O)(=O)N(C)C[C@H]1Oc2ccc(NC(=O)C3CC3)cc2C(=O)N([C@H](C)CO)C[C@@H]1C | 3.28% |
| COc1cc2c3c(c1)/C(=C1/SC(=S)NC1=O)C(=O)N3C(C)(C)C=C2C | -4.38% |
| Oc1c(C(c2ccco2)N2CCC3(CC2)OCCO3)sc2ncnn12 (stereo unspecified) | 0.37% |
| O=C(CNC(=O)Cc1ccccc1)NCC(=O)OCC(=O)c1ccccc1Cl | 8.72% |
| CCOC(=O)CCP(=O)(O)C(O)(c1ccccc1)c1ccccc1 | -11.5% |
| COc1cc(OC)cc(C(=O)NCC(=O)N2CCCCCCC2)c1 | -3.62% |
| CC(C)C[C@H](NC(=O)N1CC(=O)Nc2ccccc21)C(=O)N[C@H](Cc1ccccc1)C(=O)O | -0.33% |
| CC1Cc2ccccc2N1S(=O)(=O)c1cccc(C(=O)OCC(=O)N2CCOCC2)c1 (stereo unspecified) | -4.82% |
| COc1ccc(-c2csc3ncnc(Oc4ccc5c(C)cc(=O)oc5c4)c23)cc1 | 6.07% |
| C#CCOCCOCCOCCNc1nc(N2CCN(C(=O)C([C@@H](C)CC)n3cc(C(N)COC(=O)C(F)(F)F)nn3)CC2)nc(N2CCN(C(=O)[C@H](Cc3ccc(O)cc3)n3cc(C(N)[C@H](C)CC)nn3)CC2)n1 (stereo partly specified) | 1.5% |
| COCCN(C(=O)CSCc1ccc(C)cc1)c1c(N)n(CC(C)C)c(=O)[nH]c1=O | -4.58% |
| CCOC(=O)CSc1nncc2ccc(OC)c(OC)c12 | -9.31% |
| COc1ccc(N(CC(=O)N/N=C/c2cccc3c2OCCO3)S(=O)(=O)c2ccc(NC(C)=O)cc2)cc1 | 38.1% (active) |
| Cc1cc(C)c(S(=O)(=O)N2CCOCC2)cc1C | -10.1% |
| CC(C)N(Cc1nnc(-c2ccccc2Br)o1)C(=O)c1cc(Cl)nc2ccccc12 | 0.82% |
| Cc1onc(-c2ccc(Cl)cc2)c1-c1ccnn1S(=O)(=O)c1ccc(Cl)cc1 | 0.4% |
| CC(C)=CC(=O)Nc1nnc(-c2ccc(F)cc2)s1 | 6.59% |
| CCOC(=O)/C(=C\c1ccc([N+](=O)[O-])cc1)C(=O)c1cc(C(C)=O)c(Nc2ccccc2)s1 | 33.5% |
| Cc1ccc(O)c(NC(=O)c2cc(-c3ccco3)on2)c1 | -2.87% |
